BB579 growth dn: reduces growth of yeast BB579 in restrictive medium. S. cerevisiae BB579 growth, OD615, 48 h. hit rate 0.51% among 140,000. AID 804. inhibition, % at 10 µM;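 active = inhibition above a set limit, 3 SD over the mean compound inhibition, cut at about 44% in these data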
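Test system: Saccharomyces cerevisiae DeaD strain BB579, replicative lifespan model yeast | Buffer or medium: Restrictive CSMM-D medium | Doses: One dose, 10 µM compound with 0.25% DMSO | Incubation: 48 h exposure, 30 °C | Detection: Culture absorbance at 615 nm | Control set: Amphotericin B at 10 µg/mL as positive control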
Ins promoter up: MIN6 insulin promoter up-regulation. z-score at 5 µM. MIN6 insulin promoter-GFP reporter, high-content imaging; stronger effect = higher value. hit rate 0.3% among 190,000;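 active = z-score above 3 at 5 µM with at least 500 cells counted in the well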
RAM inhibit: inhibitors of the yeast RAM network; S. cerevisiae dse1pr::URA3 reporter, 5-FOA growth OD615, 2 d; analog-sensitive cbk1-as2 kinase mutant strain; inhibition, % at 50 µM; hit rate 1.8% among 190,000; AID 868;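 active = inhibition above a set limit, 3 SD over mean compound inhibition, cut at about 8.4% in these data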;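 note: 0% = DMSO-only wells with no growth and 100% = 10 µM 1-NA-PP1 full growth; inhibition rescues growth on 5-FOA so higher OD means more RAM inhibition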
Yeast life ext: yeast lifespan extension. S. cerevisiae growth with nicotinamide, OD615; deaD strain in restrictive glucose medium. inhibition of the nicotinamide effect, % at 10 µM. hit rate 0.68% among 130,000. AID 775;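 active = inhibition above a set limit, placed 3 SD over the median of all compounds, cut at about 26% in these data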;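 note: 0% = nicotinamide-treated wells and 100% = cells grown without nicotinamide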
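assay system = DeaD-strain S. cerevisiae | measured by = absorbance at 615 nm | probe or stimulus = nicotinamide 1.5 mM | buffer or medium = CSMM-D glucose medium, restrictive | times = 48 h at 30 °C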
Insulin prom inh: TRM-6 insulin promoter activity inhibition; TRM-6 cells, insulin promoter-eGFP reporter, imaging; reporter expression induced with tamoxifen; inhibition, % at 2 µM; hit rate 0.9% among 130,000; AID 1273;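 active = inhibition above the mean plus 3 SD, with well images judged a real hit on visual review, cut at about 60% in these data, passing the limit was not always enough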
* marks the source's active call; other numbers are inactive results; / = no result shown. Rows were chosen to be rich in hits. Some 3% of all compounds tested hit in one or more screens of this group.

SMILES	BB579 growth dn	Ins promoter up	RAM inhibit	Yeast life ext	Insulin prom inh
CSC1=N/C(=C\c2ccc(F)cc2)C(=O)S1	-55	0.51	2	-18	-20
Cn1nc(-c2ccc(Cl)cc2)nc2c(=O)n(C)c(=O)nc1-2	100*	-0.4	-1	-39	-5
Cc1cccc(-n2nc(C)cc2N)c1	34	-0.68	-1	-22	-14
Cc1ccc(C(=O)NNC(=S)NC(=O)COc2ccccc2)cc1	-30	-0.17	3	0	11
O=C(CSc1nnc(-c2ccccc2)o1)c1ccc2c(c1)OCCO2	-38	0.51	8.4*	-7	/
CCOC(=O)N1CCN(c2ncnc3c2[nH]c2ccc(OC)cc23)CC1	-29	-0.23	3	-7	91*
COC(=O)c1cc(C(=O)NCc2ccccc2)c(=O)[nH]c1C	/	0.21	0	/	36
COC(=O)c1cc(NC(=O)c2ccc(OC)cc2)c(=O)oc1C	/	0.99	1	/	/
CN(C)c1ncnc2c1ncn2C1OC(CO)C(O)C1O (stereo not given)	-19	-2	1	-3	92*
COc1cc(S(=O)(=O)N(CCc2ccccc2)Cc2cccs2)ccc1-n1cnnn1	-49	-0.11	9.1*	/	-56
Cc1ccc(NC(=O)/C(C#N)=N/Nc2ccc(C(=O)O)cc2)c(C)c1	/	0.23	/	/	/
CCOC(=O)c1c(NC(=O)c2ccccc2C)sc2c1CC(C)(C)OC2	-49	/	8.8*	-4	/
Clc1ccc2nc(N3CCCCC3)[nH]c2c1	2	/	1	-8	87*
Cc1c(C(=O)NCCSCc2cccc(C(F)(F)F)c2)cnn1-c1ccc(F)cc1	/	-0.16	/	/	/
Cc1nn(-c2ccccc2)c(N)c1C(O)(CC(=O)C(F)(F)F)C(F)(F)F (stereo not given)	-42	0.2	9.0*	2	/
O=[N+]([O-])c1ccc(Oc2ccc(S(=O)(=O)Nc3ccccc3)cc2)cc1	-28	-0.2	9.8*	-1	14
COc1ccc(NC(=O)Cc2coc3ccc4ccccc4c23)cc1S(=O)(=O)N1CCOCC1	-38	0.63	4	5	-30
CN(c1ccccc1)S(=O)(=O)c1cccc(C(=O)OCC(=O)NCc2ccc3c(c2)OCO3)c1	-34	0.13	10*	5	/
COc1ccc(-c2nncnn2)cc1	79*	/	-2	/	-17
C=CCn1c(SCC(=O)Nc2sc(C)c(C)c2C(=O)OCC)nnc1-c1sc(N)nc1C	-28	0.54	11*	-6	-26
CCC(C)(NC(=O)c1ccccn1)C(=O)NC1CCCC1 (stereo not given)	/	0.24	1	/	/
c1ccc(-c2c(-c3ccccc3)n(Cc3ccco3)c3ncnc(NCCCn4ccnc4)c23)cc1	-62	/	-1	43*	-33
CCS(=O)(=O)c1nc(S(=O)(=O)c2ccc(Cl)cc2)c(NCCOC)s1	/	/	0	/	/
CCCCCCCC(=O)N/N=C(/C)c1c(O)cc(C)oc1=O	-13	-0.14	-1	40*	/
CCOC(=O)c1c(NC(=O)CSc2nc3ccccc3s2)sc(C)c1C	-45	-0.42	11*	2	-50
SMILES	BB579 growth dn	Ins promoter up	RAM inhibit	Yeast life ext	Insulin prom inh
Cc1ccc(-c2cc(-c3ccccc3C)[nH]n2)c(O)c1	100*	/	5	/	-70
COc1ccc(/C=N/NC(=O)c2c(C)nnn2-c2nonc2N)cc1OC	/	0.39	1	/	/
COc1cccc2c1OC1(C)CC2NC(=O)N1c1cccc(C(=O)N2CCN(c3ccccc3)CC2)c1 (stereo not given)	/	/	0	/	15
C/C=C/CSc1nc2c(c(=O)[nH]c(=O)n2C)n1CCC	-21	0.27	2	-10	82*
CC(C)n1nc(C(=O)Oc2cccc(Cl)c2Cl)c2ccccc2c1=O	-32	-0.55	2	35*	/
COc1ccc(C(CC(=O)N2CCCC(C)C2)c2c(OC)cc(OC)c3ccc(=O)oc23)cc1 (stereo not given)	/	2.1	/	/	/
CC(C)Cc1nc2c(nnn2Cc2ccccc2F)c(=O)[nH]1	/	-0.15	/	/	/
CCOc1ccc(C(=O)CCN2CCCCCC2)cc1	-15	-0.91	-2	-1	/
COc1ccc(/C=C2\C(=O)N(c3c(Cl)cc(Cl)cc3Cl)N=C2NC(=O)c2cccc([N+](=O)[O-])c2)cc1	-49	-0.19	5	13	/
CCN1C(=O)/C(=c2\sc3nc(=O)c(Cc4ccccc4)nn3c2=O)c2ccccc21	/	0.01	/	/	/
COc1cc(NC2c3ccccc3C(=O)N2c2cc(C)ccn2)cc(OC)c1OC (stereo not given)	-13	-0.01	-1	12	/
O=C(CN1C(=O)/C(=C\C=C\c2ccccc2)SC1=S)Nc1ccc(F)cc1	-28	0.36	9.7*	5	-11
COc1ccc(CNC(=O)C(c2cccs2)N(Cc2ccco2)C(=O)Cc2cccs2)cc1 (stereo not given)	-47	-0.7	11*	/	-284
O=C(NC(NC(=S)Nc1ccccc1Cl)C(Cl)(Cl)Cl)c1cccc(Cl)c1 (stereo not given)	-12	-0.12	9.4*	3	11
CC1(C)CC(=O)C2=C(C1)OC(N)=C(C#N)C2c1ccccc1 (stereo not given)	12	0	0	-8	/
Cc1ccc(S(=O)(=O)C/N=C(/NC(=S)N(c2ccccc2)c2ccccc2)c2ccccc2)cc1	-46	0.99	1	46*	-22
Nc1n[nH]c(=S)n1/N=C1/C(=O)Nc2ccccc21	/	-0.29	5	/	22
CC(C)OP(=O)(OC(C)C)C(C)NC(=O)Cc1ccccc1 (stereo not given)	/	-1.2	0	/	82*
Cc1ccc2c(c1)-c1cc(C)nn1C(c1sccc1C)N2 (stereo not given)	-37	/	10*	-26	-29
Cc1cc(C(=O)Nc2cccc(/C=C/C(=O)O)c2)c(C)o1	-29	-0.26	1	-9	/
CCc1ccc(C(CC(=O)c2ccc(Cl)cc2)C(=O)O)cc1 (stereo not given)	-69	/	3	31*	0
C=CCN(C(=O)c1cccc(N2C(=O)C3CC=CC(C)C3C2=O)c1)c1ccccc1 (stereo not given)	/	-0.79	5	/	-83
CCOc1ccc2[nH]c(=O)c(CN(CCc3ccccc3)C(=O)N3CCOCC3)cc2c1	-17	5.5*	0	-3	27
O=C(O)c1ccccc1Sc1c([N+](=O)[O-])cc(C(F)(F)F)cc1[N+](=O)[O-]	/	-0.66	2	/	73*
O=C(CN(Cc1cccs1)C(=O)c1csnn1)NC1CCCC1	-18	/	1	/	-414
SMILES	BB579 growth dn	Ins promoter up	RAM inhibit	Yeast life ext	Insulin prom inh
COc1cc2c(cc1OC)-c1cc(OCc3ccccc3Cl)nc(=O)n1CC2	-2	0.22	7	-10	66*
CC(=O)c1c(C)nc2cc(Cl)ccc2c1N	-43	0.68	0	1	96*
Cc1ccc(C(=S)N2CCN(Cc3ccccc3)CC2)s1	/	0.04	1	/	-67
Cc1ccccc1-n1nnnc1SCC(=O)NCC1CCCO1 (stereo not given)	/	0.14	2	/	/
CCC(C)NC(=O)CS(=O)Cc1nc(-c2ccccc2C)oc1C (stereo not given)	47*	0.54	1	0	/
CCOC(=O)c1c(C)oc2c(CC(=O)c3ccccc3)c(Cl)c(O)c(O)c12	-56	0.74	3	3	37
Cc1cc(NC(=O)/C(C#N)=C/c2ccc(-c3ccc(SC(F)F)cc3)o2)n(-c2ccccc2)n1	-53	3.4*	4	2	27
Cc1ccc(S(=O)(=O)CCSc2cccc(C(=O)Nc3ccccc3C(=O)O)c2)cc1	-13	0.63	7	-2	-13
CC(C)N1CC(C(=O)Nc2nc3ccccc3s2)CC1=O (stereo not given)	-15	/	-1	-14	75*

Screening data as filed in PubChem BioAssay.
